ChEMBL document CHEMBL3232922, “Discovery and SAR of 6-alkyl-2,4-diaminopyrimidines as histamine H₄ receptor antagonists” (J Med Chem, 2014)
pEC50, pKi: −log10 of the molar value. Active and inactive are the calls of the source. No cut-off for these calls is given here.

Columns and labels:
[1] = target: T1, Histamine H4 receptor (Homo sapiens, UniProt Q9H3N8); experiment: Agonist activity at human H4 receptor; conditions: read-out: EC50
[2] = target: T1, Histamine H4 receptor; experiment: Antagonist activity at human histamine H4 receptor expressed in SK-N-MC cells assessed as reduction of histamine-induced inhibition of cAMP-mediated beta-galactosidase reporter gene activity treated 10 mins prior to histamine challenge by microplate reader analysis; format: functional, cell-based; conditions: read-out: pA2 (converted)
[3] = target: T1, Histamine H4 receptor; experiment: Displacement of [3H]histamine from human recombinant histamine H4 receptor expressed in SK-N-MC cells after 45 mins by competition binding analysis; format: cell-based
[4] = target: Voltage-gated inwardly rectifying potassium channel KCNH2 (Homo sapiens, UniProt Q12809); experiment: Inhibition of human ERG channel transfected in HEK293 cells assessed as reduction in delayed rectifier current by patch clamp assay; format: cell-based
Summary of the method: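 The delayed rectifier current (IKr) was recorded in hERG-transfected HEK293 cells with the compound at 3 μM.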

[5] = target: T2, Histamine H4 receptor (Mus musculus, UniProt Q91ZY2); experiment: Antagonist activity at mouse histamine H4 receptor expressed in SK-N-MC cells assessed as reduction of histamine-induced inhibition of cAMP-mediated beta-galactosidase reporter gene activity treated 10 mins prior to histamine challenge by microplate reader analysis; format: functional, cell-based; conditions: read-out: pA2 (converted)
T2 sequence (Q91ZY2 whole entry): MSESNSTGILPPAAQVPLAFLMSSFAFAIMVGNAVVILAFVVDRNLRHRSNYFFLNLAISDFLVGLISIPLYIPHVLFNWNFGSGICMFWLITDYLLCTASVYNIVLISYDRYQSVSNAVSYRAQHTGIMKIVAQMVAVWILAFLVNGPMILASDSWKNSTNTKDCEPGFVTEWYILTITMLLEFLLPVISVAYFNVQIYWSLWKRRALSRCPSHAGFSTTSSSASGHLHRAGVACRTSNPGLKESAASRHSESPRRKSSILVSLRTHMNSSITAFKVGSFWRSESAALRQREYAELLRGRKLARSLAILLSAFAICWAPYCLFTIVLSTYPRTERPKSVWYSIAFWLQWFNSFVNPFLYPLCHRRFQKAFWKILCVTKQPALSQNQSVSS

[6] = Fraction unbound in human plasma; format: ADME, cell-free
[7] = Permeability from basolateral to apical side in human Caco cells; format: ADME, cell-based; conditions: Caco-2, read-out: permeability
[8] = Half life in rat at 10 mg/kg, po; format: ADME, organism-based; parameters: dose 10 mg/kg, route oral; conditions: in vivo
[9] = tested on: Mus musculus; experiment: Antiinflammatory activity in po dosed Balb/c mouse assessed as inhibition of LPS-induced TNF-alpha release at plasma concentration of 62.5 nM administered 30 mins prior to LPS challenge measured after 2 hrs by ELISA; format: functional, organism-based
[10] = Clearance in rat at 2 mg/kg, iv; format: ADME, organism-based; parameters: dose 2 mg/kg, route intravenous; conditions: in vivo
[11] = target: Histamine H3 receptor (Homo sapiens, UniProt Q9Y5N1); experiment: Displacement of [3H]N-alpha-methylhistamine from human recombinant histamine H3 receptor expressed in SK-N-MC cells after 45 mins by competition binding analysis; format: cell-based
[12] = Oral bioavailability in rat at 10 mg/kg; format: ADME, organism-based; conditions: in vivo
[13] = Cmax in rat at 10 mg/kg, po; format: ADME, organism-based; parameters: dose 10 mg/kg, route oral; conditions: in vivo
[14] = target: T2, Histamine H4 receptor; experiment: Displacement of [3H]histamine from mouse histamine H4 receptor expressed in SK-N-MC cells after 45 mins by competition binding analysis; format: cell-based
Summary of the method: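 Transfected cells expressing the H4 receptor, competition against [3H]histamine. Ki is the geometric mean of at least three independent determinations (each in triplicate), calculated by the Cheng–Prusoff equation.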

[15] = Half life in rat microsomes; format: ADME, Microsome
[16] = Half life in human microsomes; format: ADME, Microsome
[17] = Half life in rat at 2 mg/kg, iv; format: ADME, organism-based; parameters: dose 2 mg/kg, route intravenous; conditions: in vivo
[18] = Volume of distribution at steady state in rat at 2 mg/kg, iv; format: ADME, organism-based; parameters: dose 2 mg/kg, route intravenous; conditions: in vivo, read-out: Vdss
[19] = Permeability from apical to basolateral side in human Caco cells; format: ADME, cell-based; conditions: Caco-2, read-out: permeability
[20] = AUC in rat at 2 mg/kg, iv; format: ADME, organism-based; parameters: dose 2 mg/kg, route intravenous; conditions: plasma
[21] = Half life in beagle dog at 2 mg/kg, iv; format: ADME, organism-based, Canis lupus familiaris; parameters: dose 2 mg/kg, route intravenous; conditions: in vivo
[22] = Tmax in Balb/c mouse at 20 mg/kg, po; format: ADME, organism-based; parameters: dose 20 mg/kg, route oral; conditions: in vivo
[23] = Initial plasma concentration in beagle dog at 2 mg/kg, iv; format: ADME, organism-based, Canis lupus familiaris; parameters: dose 2 mg/kg, route intravenous
[24] = Cmax in beagle dog at 10 mg/kg, po; format: ADME, organism-based, Canis lupus familiaris; parameters: dose 10 mg/kg, route oral; conditions: in vivo
[25] = AUC in beagle dog at 10 mg/kg, po; format: ADME, organism-based, Canis lupus familiaris; parameters: dose 10 mg/kg, route oral; conditions: plasma
[26] = tested on: Rattus norvegicus; experiment: Volume of distribution at steady state in Sprague-Dawley rat at 2 mg/kg, iv; format: ADME, organism-based; parameters: dose 2 mg/kg, route intravenous; conditions: in vivo
[27] = Initial plasma concentration in Sprague-Dawley rat at 2 mg/kg, iv; format: ADME, organism-based; parameters: dose 2 mg/kg, route intravenous
[28] = Half life in beagle dog at 10 mg/kg, po; format: ADME, organism-based, Canis lupus familiaris; parameters: dose 10 mg/kg, route oral; conditions: in vivo
[29] = Oral bioavailability in Sprague-Dawley rat at 10 mg/kg; format: ADME, organism-based; conditions: in vivo
[30] = Tmax in beagle dog at 10 mg/kg, po; format: ADME, organism-based, Canis lupus familiaris; parameters: dose 10 mg/kg, route oral; conditions: in vivo
[31] = AUC in Balb/c mouse at 20 mg/kg, po; format: ADME, organism-based; parameters: dose 20 mg/kg, route oral; conditions: plasma
[32] = Oral bioavailability in beagle dog at 10 mg/kg; format: ADME, organism-based, Canis lupus familiaris; conditions: in vivo
[33] = Tmax in Sprague-Dawley rat at 10 mg/kg, po; format: ADME, organism-based; parameters: dose 10 mg/kg, route oral; conditions: in vivo
[34] = tested on: Canis familiaris; experiment: AUC in beagle dog at 2 mg/kg, iv; format: ADME, organism-based, Canis lupus familiaris, Plasma; parameters: dose 2 mg/kg, route intravenous; conditions: in vivo
[35] = tested on: Rattus norvegicus; experiment: Clearance in Sprague-Dawley rat at 2 mg/kg, iv; format: ADME, organism-based; parameters: dose 2 mg/kg, route intravenous; conditions: in vivo
[36] = Half life in Sprague-Dawley rat at 10 mg/kg, po; format: ADME, organism-based; parameters: dose 10 mg/kg, route oral; conditions: in vivo
[37] = Cmax in Balb/c mouse at 20 mg/kg, po; format: ADME, organism-based; parameters: dose 20 mg/kg, route oral; conditions: in vivo
[38] = AUC in Sprague-Dawley rat at 2 mg/kg, iv; format: ADME, organism-based; parameters: dose 2 mg/kg, route intravenous; conditions: plasma
[39] = Half life in Balb/c mouse at 20 mg/kg, po; format: ADME, organism-based; parameters: dose 20 mg/kg, route oral; conditions: in vivo
[40] = AUC in Sprague-Dawley rat at 10 mg/kg, po; format: ADME, organism-based; parameters: dose 10 mg/kg, route oral; conditions: plasma
[41] = Volume of distribution at steady state in beagle dog at 2 mg/kg, iv; format: ADME, organism-based, Canis lupus familiaris; parameters: dose 2 mg/kg, route intravenous; conditions: in vivo, read-out: Vdss
[42] = tested on: Rattus norvegicus; experiment: Half life in Sprague-Dawley rat at 2 mg/kg, iv; format: ADME, organism-based; parameters: dose 2 mg/kg, route intravenous; conditions: in vivo
[43] = Cmax in Sprague-Dawley rat at 10 mg/kg, po; format: ADME, organism-based; parameters: dose 10 mg/kg, route oral; conditions: in vivo

T1 sequence (Q9H3N8 whole entry): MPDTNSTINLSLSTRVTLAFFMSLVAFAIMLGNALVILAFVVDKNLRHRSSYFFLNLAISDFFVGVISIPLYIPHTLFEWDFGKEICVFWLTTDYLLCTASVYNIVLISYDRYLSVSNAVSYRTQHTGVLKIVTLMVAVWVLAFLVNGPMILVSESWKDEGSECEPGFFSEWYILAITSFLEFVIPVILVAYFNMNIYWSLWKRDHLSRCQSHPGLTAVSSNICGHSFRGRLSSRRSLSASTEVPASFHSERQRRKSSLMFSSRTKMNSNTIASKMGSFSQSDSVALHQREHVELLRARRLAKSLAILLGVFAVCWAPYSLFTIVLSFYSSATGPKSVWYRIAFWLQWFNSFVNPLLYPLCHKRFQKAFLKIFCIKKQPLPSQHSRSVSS
Sequence of Histamine H3 receptor (Q9Y5N1 whole entry): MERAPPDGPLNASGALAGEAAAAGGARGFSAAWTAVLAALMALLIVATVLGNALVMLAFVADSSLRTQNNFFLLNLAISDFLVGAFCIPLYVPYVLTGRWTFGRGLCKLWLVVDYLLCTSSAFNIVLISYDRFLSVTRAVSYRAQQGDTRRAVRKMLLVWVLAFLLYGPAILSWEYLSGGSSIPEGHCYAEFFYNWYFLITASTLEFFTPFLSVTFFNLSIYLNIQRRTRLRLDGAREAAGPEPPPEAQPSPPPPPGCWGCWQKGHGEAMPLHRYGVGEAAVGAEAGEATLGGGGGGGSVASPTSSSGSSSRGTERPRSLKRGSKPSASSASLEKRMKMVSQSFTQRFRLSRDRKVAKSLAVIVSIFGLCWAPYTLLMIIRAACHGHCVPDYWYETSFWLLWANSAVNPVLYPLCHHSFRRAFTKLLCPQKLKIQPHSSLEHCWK
Sequence of Voltage-gated inwardly rectifying potassium channel KCNH2 (Q12809 whole entry): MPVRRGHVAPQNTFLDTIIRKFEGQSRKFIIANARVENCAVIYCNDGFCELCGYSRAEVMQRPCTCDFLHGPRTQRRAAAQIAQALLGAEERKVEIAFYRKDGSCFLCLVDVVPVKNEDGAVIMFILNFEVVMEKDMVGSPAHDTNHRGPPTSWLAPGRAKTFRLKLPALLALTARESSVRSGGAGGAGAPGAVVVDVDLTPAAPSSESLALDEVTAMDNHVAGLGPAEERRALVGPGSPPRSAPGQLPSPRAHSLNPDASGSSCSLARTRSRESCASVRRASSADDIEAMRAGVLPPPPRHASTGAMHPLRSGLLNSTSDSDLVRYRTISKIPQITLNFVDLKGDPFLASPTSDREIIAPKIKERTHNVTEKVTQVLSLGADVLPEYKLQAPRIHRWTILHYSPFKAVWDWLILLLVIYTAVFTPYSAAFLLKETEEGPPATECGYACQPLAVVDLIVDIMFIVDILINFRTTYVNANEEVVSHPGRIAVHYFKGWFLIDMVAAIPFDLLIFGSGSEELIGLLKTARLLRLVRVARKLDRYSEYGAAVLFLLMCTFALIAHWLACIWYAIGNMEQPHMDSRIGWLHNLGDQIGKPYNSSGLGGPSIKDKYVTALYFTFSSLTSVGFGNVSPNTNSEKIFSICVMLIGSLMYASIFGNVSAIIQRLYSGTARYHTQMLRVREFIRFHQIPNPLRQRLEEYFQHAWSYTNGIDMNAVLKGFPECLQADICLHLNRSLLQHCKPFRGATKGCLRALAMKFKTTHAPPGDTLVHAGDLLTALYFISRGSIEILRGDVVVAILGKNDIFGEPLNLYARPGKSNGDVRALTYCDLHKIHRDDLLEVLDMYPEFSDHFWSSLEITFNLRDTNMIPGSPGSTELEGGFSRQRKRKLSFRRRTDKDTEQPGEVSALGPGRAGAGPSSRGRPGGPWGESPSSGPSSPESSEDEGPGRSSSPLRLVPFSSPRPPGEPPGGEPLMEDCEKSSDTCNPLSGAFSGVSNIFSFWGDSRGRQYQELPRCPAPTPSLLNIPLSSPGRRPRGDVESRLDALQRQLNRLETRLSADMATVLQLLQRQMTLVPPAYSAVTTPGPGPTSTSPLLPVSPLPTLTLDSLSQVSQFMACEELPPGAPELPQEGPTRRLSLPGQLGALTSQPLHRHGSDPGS

## CCCCc1cc(N2CC[C@@H](NC)C2)nc(N)n1
[1]
  pEC50: < 5.00
[2]
  Kb: 3.98 nM
[3]
  pKi: 8.82

## CN[C@@H]1CCN(c2cc(C34CC5CC(CC(C5)C3)C4)nc(N)n2)C1
[1]
  pEC50: < 5.00
[2]
  Kb: < 0.1 nM
[3]
  pKi: 8.77

## CN[C@@H]1CCN(c2cc(C3CCCCC3)nc(N)n2)C1
[1]
  pEC50: < 5.00
[2]
  Kb: < 0.1 nM
[3]
  pKi: 8.64

## CN1CCN(c2cc(C3CCCC3)nc(N)n2)CC1
[1]
  pEC50: < 5.00
[2]
  Kb: 0.126 nM
[3]
  pKi: 8.85

## Nc1nc(C2CCCC2)cc(N2C[C@H]3CCCN[C@H]3C2)n1
[1]
  pEC50: < 5.00
[2]
  Kb: < 0.1 nM
[3]
  pKi: 8.74

## CN1C[C@@H]2CN(c3cc(C4CCCC4)nc(N)n3)C[C@@H]2C1
[1]
  pEC50: < 5.00
[2]
  Kb: 20 nM

## CCc1cc(N2CC[C@@H](NC)C2)nc(N)n1
[4]
  INH: > 10 µM
[5]
  Kb: 50.1 nM
[1]
  pEC50: < 5.00
[6]
  fraction unbound: 0.26
[7]
  Papp B→A: 14 ×10⁻⁶ cm/s
[8]
  half-life: 9.7 h
[9]
  inhibition: Active
[10]
  clearance: 5 mL/min/kg
[2]
  Kb: 10 nM
[11]
  pKi: 6.17
[12]
  bioavailability: 50%
[13]
  Cmax: 1.5 µM
[14]
  pKi: 7.21
[15]
  half-life: 1.05 h
[16]
  half-life: > 2 h
[17]
  half-life: 5.3 h
[18]
  Vd: 6.3 L/kg
[19]
  Papp A→B: 54 ×10⁻⁶ cm/s
[20]
  AUC: 11 µM·h

## CN[C@@H]1CCN(c2cc(Cl)nc(N)n2)C1
[3]
  pKi: < 5.00

## CN[C@@H]1CCN(c2nc(N)nc3c2oc2ncc(Cl)cc23)C1
[3]
  pKi: 8.05

## CN1CCN(c2ncnc3c2oc2ccc(Cl)cc23)CC1
[3]
  pKi: 8.30

## Nc1nc(C2CCCC2)cc(N2CC(N)C2)n1
[1]
  pEC50: 5.89
[2]
  Kb: 25.1 nM
[3]
  pKi: 8.26

## CN[C@H]1CCN(c2cc(C3CCCC3)nc(N)n2)C1
[1]
  pEC50: < 5.00
[3]
  pKi: 7.60

## CN[C@@H]1CCN(c2cc(C(C)C)nc(N)n2)C1
[1]
  pEC50: < 5.00
[2]
  Kb: 12.6 nM

## Cc1cnc(OCCCCC2CCN(C)CC2)cc1-c1nc2c(C)c(F)ccc2[nH]1
[3]
  pKi: 8.30

## CN[C@@H]1CCN(c2cc(Cc3ccccc3)nc(N)n2)C1
[21]
  half-life: 9.3 h
[1]
  pEC50: < 5.00
[22]
  Tmax: 0.5 h
[23]
  C0: 2.5 µM
[24]
  Cmax: 4.2 µM
[25]
  AUC: 45 µM·h
[26]
  Vdss: 6.3 L/kg
[27]
  C0: 19 µM
[2]
  Kb: 10 nM
[28]
  half-life: 10 h
[29]
  bioavailability: 50%
[30]
  Tmax: 0.6 h
[31]
  AUC: 60 µM·h
[32]
  bioavailability: 112%
[33]
  Tmax: 5 h
[34]
  AUC: 8.1 µM·h
[35]
  CL: 5.5 mL/min/kg
[36]
  half-life: 9.3 h
[37]
  Cmax: 8.5 µM
[38]
  AUC: 11 µM·h
[39]
  half-life: 5.2 h
[40]
  AUC: 27.8 µM·h
[41]
  Vd: 15.1 L/kg
[42]
  t1/2: 5.3 h
[43]
  Cmax: 1.6 µM

## CN[C@@H]1CCN(c2cc(C3CCC3)nc(N)n2)C1
[1]
  pEC50: < 5.00
[2]
  Kb: 0.398 nM
[3]
  pKi: 8.62

## Nc1nc(Cc2ccccc2)cc(N2CC[C@@H](N)C2)n1
[3]
  pKi: 7.00
